How the values were obtained:
[1] = system: Mus musculus; experiment: Minimal effective s.c. dose to reverse Scopolamine induced amnesia in mouse passive-avoidance test.
[2] = organism: Mus musculus; experiment: Change in the latency time on day 1 to that of day 2; format: functional
Outline: (§1)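 Mouse light/dark step-through test with a pitfall floor: entering the dark room drops the mouse 40 cm into 10 °C water. Latencies in s are taken at training and at retention 24 h later, capped at 120 s. Mice not entering within 60 s are excluded. Dosing is sc 20 min before training, in saline or DMSO/H2O vehicle.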

[3] = organism: Mus musculus; experiment: Latency time on 2nd (post-treatment) day of mouse passive-avoidance test.; format: functional
Outline: as §1

[4] = organism: Mus musculus; experiment: Latency time on 1st day of mouse passive-avoidance test.; format: functional
Outline: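 Mouse light/dark step-through test with a pitfall floor: entering the dark room drops the mouse 40 cm into 10 °C water. Mice not entering within 60 s are excluded. Dosing is sc 20 min before training, in saline or DMSO/H2O vehicle.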

[5] = system: Mus musculus; experiment: Minimal effective dose to reverse Scopolamine induced amnesia, when given ip in mouse passive avoidance test; format: functional
Outline: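 Mouse passive avoidance (light/dark box) with a pitfall floor: entering the dark room drops the mouse 40 cm into 10 °C water. Test drugs were given in a 1-to-10 dilution series 20 min before training. […] Retention was tested at 24 h, with a 120 s maximum. Mice not entering within 60 s at training were excluded. The read-out is the retention minus training latency (s).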

[6] = system: Mus musculus; experiment: Minimal effective dose to reverse Scopolamine induced amnesia, when given sc in mouse passive avoidance test; Dose limited by solubility problems; format: functional

Row | Structure (SMILES) | Dose [1] [mg/kg] | Delta latency time [2] [s] | Latency time [3] [s] | Latency time [4] [s] | Dose [5] [mg/kg] | Dose [6] [mg/kg]
1 | O=C1CC[C@@H]2CN(S(=O)(=O)c3ccc(F)cc3)CCN12 | 0.001 | 93.8 | 104.4 | 19.7 |  | 
2 | O=C1CC[C@@H]2CN(Cc3ccc(F)cc3)CCN12 | >10 |  |  |  |  | 
3 | O=C(c1ccc(F)cc1)N1CCN2C(=O)CC[C@@H]2C1 | 10 | 77.2 | 88.9 | 11.7 |  | 
4 | Cc1ccc(C(=O)N2CCN3C(=O)CC[C@@H]3C2)cc1 | 1 | 84.5 | 100.1 | 15.6 |  | 
5 | O=C1CC[C@@H]2CN(S(=O)(=O)c3ccc([N+](=O)[O-])cc3)CCN12 | 10 | 75.4 | 89.2 | 13.8 |  | 
6 | Cc1ccc(S(=O)(=O)N2CCN3C(=O)CC[C@@H]3C2)cc1 | 1 | 80.5 | 95.6 | 15.1 |  | 
7 | NC(=O)CN1CCCC1=O |  | 91.2 | 108.8 | 17.6 | 30 | 
8 | COc1ccc(C(=O)N2CCN3C(=O)CC[C@@H]3C2)cc1 |  |  |  |  |  | >1
9 | O=C(c1ccc(Cl)cc1)N1CCN2C(=O)CC[C@@H]2C1 | 10 | 85.4 | 103.7 | 18.3 |  | 
10 | O=C(c1ccc([N+](=O)[O-])cc1)N1CCN2C(=O)CC[C@@H]2C1 | 10 | 78.2 | 96.2 | 18 |  | 
11 | O=C1CC[C@@H]2CN(S(=O)(=O)c3ccc(Cl)cc3)CCN12 |  |  |  |  |  | >0.1
12 | O=C1CC[C@@H]2CN(Cc3ccccc3)CCN12 | 1 | 63.2 | 77.4 | 14.2 |  | 
13 | COc1ccc(S(=O)(=O)N2CCN3C(=O)CC[C@@H]3C2)cc1 | 0.1 | 103.5 | 118.3 | 14.8 |  | 
14 | O=C1CC[C@@H]2CN(S(=O)(=O)c3ccccc3)CCN12 |  |  |  |  |  | >10
15 | O=C(c1ccccc1)N1CCN2C(=O)CC[C@@H]2C1 | 1 | 85.2 | 102 | 16.8 |  | 
16 | C[C@@H]1C[C@@H]2CN(C(=O)c3ccccc3)CCN2C1=O (relative stereo) | 1 | 65.8 | 83.5 | 17.7 |  | 
17 | C[C@H]1C[C@@H]2CN(C(=O)c3ccccc3)CCN2C1=O (relative stereo) | 1 | 85.2 | 99.5 | 14.3 |  | 
18 | C[C@H]1C[C@@H]2CN(C(=O)c3ccc(F)cc3)CCN2C1=O (relative stereo) | 0.1 | 85.6 | 107.4 | 21.8 |  | 
19 | C[C@@H]1C[C@@H]2CN(S(=O)(=O)c3ccc(F)cc3)CCN2C1=O (relative stereo) | 0.1 | 96.5 | 118.4 | 21.9 |  | 
20 | C[C@H]1C[C@@H]2CN(S(=O)(=O)c3ccccc3)CCN2C1=O (relative stereo) | 10 | 73 | 91.3 | 18.3 |  | 
21 | C[C@H]1C[C@@H]2CN(S(=O)(=O)c3ccc(F)cc3)CCN2C1=O (relative stereo) | 0.1 | 78 | 94.9 | 16.9 |  | 
22 | C[C@@H]1C[C@@H]2CN(S(=O)(=O)c3ccccc3)CCN2C1=O (relative stereo) | 1 | 78.5 | 94.8 | 13.6 |  | 
23 | C[C@@H]1C[C@@H]2CN(C(=O)c3ccc(F)cc3)CCN2C1=O (relative stereo) | 0.1 | 80 | 104 | 24 |  | 
24 | CN1[C@@H]2C[C@@H](OC(=O)[C@H](CO)c3ccccc3)C[C@H]1[C@@H]1O[C@@H]12 [SCOPOLAMINE] |  | 27.9 | 44.5 |  | 1.5 | 
